Measured values as given in publication PMC9226493 (Nucleic Acids Research, 2022).

Assays:
acpP^91::gfp RNA = experiment: In vitro translation of acpP::gfp RNA, western blot of AcpP1-17-GFP; type: biochemical, Escherichia coli; details: 10-molar excess of PPNA over template RNA; performed two times; listed as (KFF)3K-acpP
In short: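 Target-gene fragment fused to gfp by overlap PCR, then T7 in vitro transcribed (3 h 45 min, 37°C; then DNase) and checked on 6% PAA/7 M urea gels. Heat-denatured RNA (1 pmol, 100 nM final) was pre-incubated with test compound at 37°C for 5 min. It was then translated in PURExpress for 2 h at 37°C. Water served as control. Analysis: 12% SDS-PAGE, anti-GFP western, Ponceau loading check, ImageJ signal relative to control.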

UPEC 536 [1] = experiment: Minimal inhibitory concentration; type: cell-based, Escherichia coli; details: (KFF)3K-conjugated 10mer PNAs at concentrations ≤10 μM, 24 h
UPEC 536 [2] = experiment: Killing time kinetics; type: cell-based, Escherichia coli; details: 1.25 μM, UPEC 536 10^5 cfu/ml, within 24 h

| Sequence | growth inhibition of UPEC 536 (UPEC 536 [1]) | also measured |
| --- | --- | --- |
| KFFKFFKFFK [acpP 10mer PPNA] |  | effect on in vitro synthesis of AcpP1-17-GFP (acpP^91::gfp RNA): substantially inhibited |
| KFFKFFKFFK [csrA 10mer PPNA] | did not trigger complete growth inhibition |  |
| KFFKFFKFFK [nusG 10mer PPNA] | did not trigger complete growth inhibition |  |
| KFFKFFKFFK [scrambled 10mer PPNA] |  | abundance of living bacterial cells compared to the water control (UPEC 536 [2]): did not affect the abundance of living bacterial cells |
| KFFKFFKFFK [yidC 10mer PPNA] | did not trigger complete growth inhibition |  |
